WT yeast gro inh: growth inhibition of WT strain, primary screen, mitochondrial fusion inhibitor project, WT and mutant strains, chemical genetic; mitochondrial fusion phenotypic screen; inhibition, % at 10 µM; 190,000 tested, 2.1% active; AID 1362, 2008; in the data active means inhibition above about 58%; tested in S. cerevisiae
TNAP inh hi DEA: human TNAP enzyme inhibitors, primary screen, biochemical, luminescent, high phosphate acceptor level, uHTS; purified TNAP, CDP-star luminescence, 1 M DEA; inhibition, % at 20 µM; 200,000 tested, 0.03% active;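 active means over 50% inhibition of tissue-nonspecific alkaline phosphatase at 20 µM in the single-dose screen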;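 further: plate controls were DMSO wells for no effect and EDTA-quenched wells as full inhibition for full effect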
Target sequence (P05186 whole entry, looked up): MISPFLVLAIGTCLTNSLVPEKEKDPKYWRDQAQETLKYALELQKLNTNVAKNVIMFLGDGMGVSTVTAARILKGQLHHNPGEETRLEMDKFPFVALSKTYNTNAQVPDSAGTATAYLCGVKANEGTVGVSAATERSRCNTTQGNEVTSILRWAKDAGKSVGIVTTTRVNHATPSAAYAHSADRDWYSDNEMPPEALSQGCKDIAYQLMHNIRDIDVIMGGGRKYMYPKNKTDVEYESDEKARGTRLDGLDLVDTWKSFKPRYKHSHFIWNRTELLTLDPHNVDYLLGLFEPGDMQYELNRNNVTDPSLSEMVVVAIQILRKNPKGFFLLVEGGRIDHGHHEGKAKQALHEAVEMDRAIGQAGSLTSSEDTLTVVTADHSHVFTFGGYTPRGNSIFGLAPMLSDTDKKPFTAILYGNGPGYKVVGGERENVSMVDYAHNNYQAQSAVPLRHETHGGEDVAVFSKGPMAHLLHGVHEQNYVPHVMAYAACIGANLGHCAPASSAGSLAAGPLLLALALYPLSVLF
Arbovirus anti: antivirals against arbovirus infection, primary screen, cell-based, full library, 10K replicate subset; arbovirus infection cell-based antiviral screen; inhibition, % at 10 µM; 200,000 tested, 0.37% active; in the data active means inhibition above about 30%
TNAP act hiacc: TNAP activators at high phosphate acceptor level, primary screen, biochemical, luminescence, uHTS; purified TNAP, CDP-star luminescence, 1 M DEA, 30 min; stronger effect = higher value; 0 = EDTA background, 1 = DMSO-only activity; activation factor at 20 µM; 200,000 tested, under 10 active; AID 1136, 2008;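 active means activation factor at least 2 at 20 µM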
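Assay system: human TNAP; Input: enzyme diluted 1/800 final; Reagent: CDP-star luminogenic substrate at 100 µM final; Timing: 30 min, room temperature; Signal: luminescence; Evaluation: TNAP activation factor scaled between EDTA and DMSO control wells.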
TNAP inh noacc: human TNAP enzyme inhibitors, primary screen, biochemical, luminescent, no phosphate acceptor, uHTS; Alkaline phosphatase, tissue-nonspecific isozyme (Homo sapiens), P05186; purified TNAP, CDP-star luminescence, 30 min; inhibition, % at 20 µM; 200,000 tested, 0.26% active;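 active means tissue-nonspecific alkaline phosphatase inhibition above about 50% at 20 µM in the single-dose screen, limit read from the data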;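 further: 0% = DMSO negative control and 100% = EDTA positive control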
Active calls of the source: *. Shown are actives, neighbours in structure and some others; about 2.6% of the full set was active somewhere.

SMILES	WT yeast gro inh	TNAP inh hi DEA	Arbovirus anti	TNAP act hiacc	TNAP inh noacc
CCOC(=O)c1c(CN2CCN(Cc3ccccc3)CC2)n(C)c2cc(Br)c(OC)cc12	95*	-2	-4	1	-10
COc1cc2cc(CN(Cc3cccnc3)C(=O)Nc3ccccc3F)c(=O)[nH]c2cc1OC	-10	-4	5	1	-2
O=[N+]([O-])c1ccc(NC(=S)NCCc2ccc(F)cc2)cc1	85*	-1	-29	1	-4
COC(=O)[C@@]1(Cc2ccc(OC)cc2)[C@H]2c3cc(C(=O)N(C)C)n(CCc4ccc(OC)c(Br)c4)c3C[C@H]2CN1C(=O)c1ccccc1	25	-3	-11	1	-5
COc1ccc(C(=O)NN(C)c2nc(-c3ccccc3)nnc2C(F)(F)F)cc1	64*	-6	8	1.1	-12
Cc1ccccc1C(=O)Oc1ccc(Sc2ccc(O)cc2)cc1	87*	2	-18	1	-2
O=C(c1n[nH]c2ccccc12)N1CCN(S(=O)(=O)c2ccc3ccccc3c2)CC1	77*	-7	9	1.1	3
O=c1c2ccccc2nc(N2CCN(c3ccccc3)CC2)n1Cc1ccccc1	30	-9	15	1.1	-17
COc1c(O)c(O)c2oc(-c3ccccc3)cc(=O)c2c1OC	4	4	0	1	4
COc1ccc(C)cc1NC(=O)C(=O)NNC(=O)c1ccco1	4	-1	-2	1	-137
C/C(N)=C(/C#N)C(=O)CSc1n[nH]c(-c2ccccc2Br)n1	1	2	1	1	92*
CCOC(=O)CSc1c(-c2ccc(Cl)cc2)[nH]c2ccccc12	-10	-9	-6	1.1	-4
Cc1nnc(SCC(=O)NC2CCCCC2)s1	9	-1	4	1	7
C/C=C(\C)CN1CCN(c2cccc(C)c2C)CC1	-3	-5	-1	1	3
CN1/C(=C\C(=S)NC(=O)c2cccc(Br)c2)C(C)(C)c2ccccc21	65*	26	8	0.7	44
O=C(NC(Cc1c[nH]c2ccccc12)C(=O)Nc1ccc(OC(F)(F)F)cc1)c1cccs1 (stereo not given)	88*	0	-14	1	-4
Cc1cc(Cl)ccc1NC(=S)NCCCO	6	-2	7	1	-22
O=C1CCc2ccc(NC(=O)C3CC3)cc2N1	-14	-6	6	1.1	-13
O=c1c(Cl)c(Cl)cnn1Cc1nnc(-c2ccc(Cl)cc2)o1	49	1	-34	1	10
CC(C)CCN1CCN(Cc2nc3c(s2)CCCC3)CC1CCO (stereo not given)	11	-1	-8	1	-6
O=[N+]([O-])c1cccc(-c2cn(-c3ccccc3)c(=S)[nH]2)c1	8	-2	4	1	3
C=CCNc1nc2ccccc2nc1NS(=O)(=O)c1cccs1	-4	-10	5	1.1	-8
O=C(CCc1ccccc1)NC(=S)Nc1cccc(Br)c1	59*	-3	-11	1	-4
Cc1cccc(NC(=S)c2nc3ccccc3s2)c1	67*	-3	3	1	-5
CC(C)(C)c1ccc(OCc2ccc(C(=O)N/N=C3\CC4CC=CC34)cc2)cc1 (stereo not given)	72*	-1	-32	1	-10
SMILES	WT yeast gro inh	TNAP inh hi DEA	Arbovirus anti	TNAP act hiacc	TNAP inh noacc
CN1/C(=C\C(=O)COC(=O)c2ccc([N+](=O)[O-])o2)C(C)(C)c2ccccc21	94*	-1	5	1	-5
COc1cc2c(cc1OC)CN(S(C)(=O)=O)CC2	-1	-5	7	1	0
CCc1ccc(NC(=O)c2cc3c(C)nc4ccccc4c3o2)cc1	63*	-7	-10	1.1	-12
O=C(NCCc1ccc(Cl)cc1)Nc1cccc(Cl)c1	61*	-7	6	1.1	-13
CCOC(=O)CP(=O)(c1ccccc1)c1ccccc1	20	-2	1	1	-12
Nc1n[nH]c(-c2ccccc2)n1	1	-3	4	1	35
Cc1ccc(-n2ncc3c(=O)n(CC#N)cnc32)cc1C	-4	-7	11	1.1	-17
NS(=O)(=O)c1cccc(NC(=S)NC(=O)c2cccc([N+](=O)[O-])c2)c1	1	7	1	0.9	70*
O/N=C/c1cc(Cl)ccc1OCc1cccc2ccccc12	97*	-7	-30	1.1	-8
c1ccc(-c2n[nH]c(-c3ccccn3)n2)cc1	-4	-4	-20	1	67*
Cc1ccc(-c2cc(C(F)(F)F)c(C#N)c(=O)[nH]2)cc1	1	-2	54*	1	-17
Cc1nn(C(C)C(=O)N2CCN(c3ccccn3)CC2)c(=O)c2cc3occc3n12 (stereo not given)	2	-6	-8	1.1	-3
Clc1ccc(OCCSCc2nc3ccccc3[nH]2)cc1	79*	-4	-33	1	-57
C=CCNC(=S)N/N=C/c1ccc(N(CC)Cc2ccccc2)cc1	69*	2	-17	1	-19
CCCCc1ccc(-n2c(Cc3cccs3)n[nH]c2=S)cc1	74*	0	-7	1	-91
COc1ccc(CCNC(=O)CSc2ccc3ccccc3c2)cc1OC	3	1	1	1	4
Cc1[nH]c2ccccc2c1-c1nc(-c2ccc(Cl)cc2)nnc1-c1ccccc1	3	-4	-10	1	-9
CC(C)CN(C(=O)c1ccco1)c1nc2ccccc2s1	46	-2	18	1	-3
COc1ccccc1NS(=O)(=O)c1cc(C(=O)NCCC(C)C)ccc1F	7	0	-4	1	12
COc1ccc(OC)c(-c2cc(C(=O)Nc3c(C)nn(Cc4ccccc4)c3C)no2)c1	60*	0	3	1	-7
Oc1ccc(N=Nc2c(O)ccc3ccccc23)cc1	98*	44	-12	0.6	34
COc1cccc(CC2(CO)CCCN(Cc3[nH]c4ccc(C)cc4c3C)C2)c1 (stereo not given)	81*	-2	-31	1	-6
Cc1sc2nc(CN(Cc3cccs3)C(=O)NC3CCCCC3)[nH]c(=O)c2c1C	66*	-8	-14	1.1	-10
Cc1cc(C)c(S(C)(=O)=O)c(Oc2ccccc2C)n1	-8	-1	-2	1	-5
CC1CCc2c(sc3nc(CN4CCOCC4)nc(NS(=O)(=O)c4cccc([N+](=O)[O-])c4)c23)C1 (stereo not given)	-7	2	18	1	-12

Screening results deposited in PubChem by several laboratories.
